The nature of series [1]: Half life in HEPES buffer at 80 uM at pH 7.2 by RP-HPLC analysis. It counts as physicochemical. The method in brief: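 Compound at 80 µM in 20 mM HEPES (pH 7.2 or 2.0) incubated at 37 °C; aliquots analyzed by RP-HPLC at 0, 1, 4, 6, 12, 18 and 24 h to follow methylthioalkyl deprotection and derive half-life.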
Series [2] can be described thus: Half life in Sprague-Dawley rat plasma at 150 uM at pH 7.4 by RP-LCMS analysis. It counts as ADME. An outline of the steps: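 Pooled female Sprague-Dawley rat plasma, pre-warmed 2 min at 37 °C, incubated with compound in triplicate at 37 °C to follow deprotection and half-life.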
Series [3] deals with Z-138. Kind of series: Prodrug activation in human Z138 cells assessed as 9-((2R,3R,4S,5R)-5-(((((2-(1H-Indol-3-yl)ethyl)amino)-(hydroxy)phosphoryl)oxy)methyl)-3,4-dihydroxytetrahydrofuran-2-yl)-2-amino-7-(2-(4-chlorophenoxy)ethyl)-6-oxo-6,9-dihydro-1H-purin-7-ium formation per 5 million cells at 150 uM after 12 hrs by LC-MS/MS analysis. It counts as cell-based. The conditions noted are these: z-138, 12 h. An outline of the steps: (§1)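 Mantle cell lymphoma cells (five million) grown in RPMI with 10% FBS, penicillin/streptomycin and L-glutamine at 37 °C, 5% CO2, then exposed to 150 µM compound for 12 h at 37 °C. Washed with ice-cold PBS, pellet extracted in MeOH/NH4OAc (60:40) with 80 fmol internal standards, three liquid-N2 freeze–thaw cycles, filtered, dried, redissolved in 20 mM HEPES pH 7.2. Analysed by LC-MS/MS against a standard curve.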

Series [4] has as its system Granta-519. Briefly: Prodrug activation in human GRANTA-519 cells assessed as 9-((2R,3R,4S,5R)-5-(((((2-(1H-Indol-3-yl)ethyl)amino)-(hydroxy)phosphoryl)oxy)methyl)-3,4-dihydroxytetrahydrofuran-2-yl)-2-amino-7-(2-(4-chlorophenoxy)ethyl)-6-oxo-6,9-dihydro-1H-purin-7-ium formation per 5 million cells at 150 uM after 12 hrs by LC-MS/MS analysis. The note with it: granta-519, 12 h. It counts as cell-based. An outline of the steps:
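Five million MCL cells in RPMI/10% FBS with penicillin, streptomycin and L-glutamine were exposed to compound (150 µM) for 12 h at 37 °C. Cells were washed in cold PBS, extracted in MeOH/NH4OAc (60:40) with 80 fmol internal standards, freeze-thawed three times, then filtered and dried. Residue was taken up in HEPES for LC-MS/MS, quantified against an internal-standard curve.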

Series [5] concerns the target T1, Adenosine 5'-monophosphoramidase HINT1 (Homo sapiens, UniProt P49773). Briefly: Prodrug activation in human Mino cells assessed as Hint1 mediated 2-amino-7-(2-(4-chlorophenoxy)ethyl)-9-((2R,3R,4S,5R)-3,4-dihydroxy-5-(phosphonooxymethyl)tetrahydrofuran-2-yl)-6-oxo-6,9-dihydro-1H-purin-7-ium formation per 5 million cells at 150 uM after 12 hrs by LC-MS/MS analysis. It counts as cell-based. The method in brief: as §1

The test system of series [6] is Z-138. Kind of series: Antiproliferative activity against human Z138 cells preincubated for 48 hrs followed by thymidine addition measure after 16 hrs by Thymidine incorporation assay. The class given is functional, cell-based. The method in brief:
(§2)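 MCL lines treated 48 h with compound re-added daily, alone or with co-drug (ibrutinib 25 µM where used), then thymidine added for a further 16 h; proliferation read as thymidine incorporation.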

Series [7] has as its system Granta-519. Kind of series: Antiproliferative activity against human GRANTA-519 cells preincubated for 48 hrs followed by thymidine addition measure after 16 hrs by Thymidine incorporation assay. It counts as functional, cell-based. An outline of the steps: as §2
Series [8] deals with Granta-519. Kind of series: Antiproliferative activity against human GRANTA-519 cells after 48 hrs by Annexin V/propidium iodide based flow cytometric analysis. It counts as functional, cell-based. The note with it: Granta-519, 48 h. The method in brief: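 MCL lines treated 48 h with compound re-added daily (alone or with co-drug; ibrutinib 25 µM), then survival assessed by Annexin V/PI flow cytometry.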

Series [9] concerns the target Eukaryotic translation initiation factor 4E (Homo sapiens) (UniProt P06730). Briefly: Inhibition of eIF4E in human GRANTA-519 cells assessed as down regulation of Bcl-2 protein expression at 50 to 200 uM after 48 hrs by Western blot method. It counts as cell-based. The method in brief:
(§3)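 MCL lines treated 48 h with compound; protein quantified and Western blotted with eIF4E, eIF4G, actin, c-Myc and Bcl-2 antibodies.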

Series [10] shares this target. Briefly: Inhibition of eIF4E in human Mino cells assessed as down regulation of c-Myc mRNA expression at 100 uM by RT-PCR based RNA Immunoprecipitation. The class given is cell-based. An outline of the steps: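 RNA-immunoprecipitation on Mino cells with a RNA-binding protein immunoprecipitation kit.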
For series [11] the target is unchanged. Kind of series: Inhibition of eIF4E in human Mino cells assessed as potentiation of doxorobucin induced antiproliferation at 100 uM preincubated for 48 hrs followed by thymidine addition measure after 16 hrs by Thymidine incorporation assay. It counts as cell-based. The method in brief:
as §2

The target in series [12] is Eukaryotic translation initiation factor 4E-binding protein 1 (Homo sapiens) (UniProt Q13541). Kind of series: Inhibition of 4EBP1 phosphorylation at Ser 65 residues in human Mino cells at 100 uM after 48 hrs by Western blot analysis. It counts as cell-based. An outline of the steps:
as §3

Series [13] has the same target. Kind of series: Inhibition of 4EBP1 phosphorylation at Thr 37/46 residues in human Mino cells at 100 uM after 48 hrs by Western blot analysis. It counts as cell-based. An outline of the steps: as §3
The target is the same in series [14]. Briefly: Inhibition of 4EBP1 phosphorylation at Ser 65 residues in human Mino cells at 100 uM after 48 hrs in presence of ibrutinib by Western blot analysis. It counts as cell-based. An outline of the steps:
as §3

Series [15] addresses T1, Adenosine 5'-monophosphoramidase HINT1. Briefly: Prodrug activation in human GRANTA-519 cells assessed as hint1-mediated 2-amino-7-(2-(4-chlorophenoxy)ethyl)-9-((2R,3R,4S,5R)-3,4-dihydroxy-5-(phosphonooxymethyl)tetrahydrofuran-2-yl)-6-oxo-6,9-dihydro-1H-purin-7-ium formation per 5 million cells at 150 uM after 12 hrs by LC-MS/MS analysis relative to 9-((2R,3R,4S,5R)-5-(((((2-(1H-Indol-3-yl)ethyl)amino)-(hydroxy)phosphoryl)oxy)methyl)-3,4-dihydroxytetrahydrofuran-2-yl)-2-amino-7-(2-(4-chlorophenoxy)ethyl)-6-oxo-6,9-dihydro-1H-purin-7-ium. It counts as cell-based. An outline of the steps: as §1

The subject of series [16] is Rattus norvegicus. Kind of series: AUC (0 to 8 hrs) in Sprague-Dawley rat plasma assessed as 9-((2R,3R,4S,5R)-5-(((((2-(1H-Indol-3-yl)ethyl)amino)-(hydroxy)phosphoryl)oxy)methyl)-3,4-dihydroxytetrahydrofuran-2-yl)-2-amino-7-(2-(4-chlorophenoxy)ethyl)-6-oxo-6,9-dihydro-1H-purin-7-ium at 25 mg/kg, po by LC-MS/MS analysis. The class given is ADME, organism-based. The note with it: in vivo. Further details: time < 8 hr, dose 25 mg/kg, route oral. The method in brief:
(§4)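 Female Sprague-Dawley rats (250-274 g, n=3, catheterized femoral/jugular veins) dosed once p.o. by gavage (25 mg/kg) then, after a 3-day washout, i.v. (2.5 mg/kg). Formulation: 10 mg/mL in 0.5% aqueous CMC with 5% DMSO. Serial blood draws to 480 min into K2EDTA; plasma protein-precipitated with acetonitrile plus internal standards; LC-MS/MS (positive MRM); non-compartmental PK; %F from dose-normalized AUC per rat.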

Series [17] deals with Rattus norvegicus. Kind of series: Cmax in Sprague-Dawley rat assessed as 9-((2R,3R,4S,5R)-5-(((((2-(1H-Indol-3-yl)ethyl)amino)-(hydroxy)phosphoryl)oxy)methyl)-3,4-dihydroxytetrahydrofuran-2-yl)-2-amino-7-(2-(4-chlorophenoxy)ethyl)-6-oxo-6,9-dihydro-1H-purin-7-ium level at 25 mg/kg, po measured at 30 mins post dose by LC-MS/MS analysis. The class given is ADME, organism-based. Further details: dose 25 mg/kg, route oral. The note with it: in vivo, 0.5 h. An outline of the steps:
as §4

Active and inactive are the calls of the source. The rule behind the calls is not given here. Some results are limits rather than exact numbers.

Sequence of Eukaryotic translation initiation factor 4E (Homo sapiens) (P06730 whole entry): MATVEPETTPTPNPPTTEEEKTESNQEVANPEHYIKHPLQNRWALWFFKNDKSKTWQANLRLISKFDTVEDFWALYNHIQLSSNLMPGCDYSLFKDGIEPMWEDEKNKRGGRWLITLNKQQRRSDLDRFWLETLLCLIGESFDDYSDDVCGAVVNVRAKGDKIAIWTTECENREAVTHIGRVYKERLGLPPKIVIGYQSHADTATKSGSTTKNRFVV
Sequence of Eukaryotic translation initiation factor 4E-binding protein 1 (Homo sapiens) (Q13541 whole entry): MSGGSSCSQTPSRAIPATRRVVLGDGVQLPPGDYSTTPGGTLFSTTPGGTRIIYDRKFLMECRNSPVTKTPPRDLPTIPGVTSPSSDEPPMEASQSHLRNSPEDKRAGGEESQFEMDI
T1 sequence (P49773 whole entry): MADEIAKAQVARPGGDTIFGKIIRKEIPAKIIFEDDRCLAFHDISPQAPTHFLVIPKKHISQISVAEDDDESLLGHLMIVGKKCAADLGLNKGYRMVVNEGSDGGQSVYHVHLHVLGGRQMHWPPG

`CSCCOP(=O)(NCCc1c[nH]c2ccccc12)OC[C@H]1O[C@@H](n2c[n+](CCOc3ccc(Cl)cc3)c3c(=O)[nH]c(N)nc32)[C@H](O)[C@@H]1O` (stereo partly drawn) had a half-life at 80 µM in series [1] of 8.5 h. This molecule also gave a half-life at 150 µM in [2] of 7.2 h. Further, the Drug metabolism in series [3] stood at 37.3 pmol; in [4] it was 0.33 pmol; in [5], 218 pmol. In addition, the Activity entry in series [6] and in [7] was “Dose-dependent effect” each time. Besides, the half-inhibitory concentration (IC50) in [7] is 50 µM; in series [8] it was greater than 200 µM. Moreover, the inhibition result in [9], in [10], in [12] and in series [13] was “inactive” in each case. Also, the inhibition entry in [11] and in series [14] was “Active” each time. The “fold change (FC)” value in series [15] worked out at 1.9. Moreover, in series [16], the area under the curve (AUC) is 2.6 µg·min/mL. Besides, the maximum concentration (Cmax) in series [17] was 6 ng/mL.
